Source: ChEMBL document CHEMBL4038326, “Discovery, Structure-Activity Relationship, and Binding Mode of an Imidazo[1,2-a]pyridine Series of Autotaxin Inhibitors” (J Med Chem, 2017)

Columns and labels:
[1] = biological target: T1, Autotaxin (Homo sapiens, UniProt Q13822); assay: Inhibition of glycosylated human ATX using LPC 16:0 as substrate after 30 mins by luminescence assay
Outline: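 Started with 150 µM LPC 16:0 solution, 30 min at 37°C. Stopped with EGTA and choline detected by choline oxidase/HRP/TOOS/4-aminoantipyrine; read after 30 min at room temperature.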

[2] = biological target: Autotaxin (Rattus norvegicus, UniProt Q64610); assay: Inhibition of ATX in rat plasma assessed as reduction in plasma lysophosphatidic acid 18:2 levels after 2 hrs by LC-MS/MS method
Outline: (§1)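 Rat plasma thawed on ice and incubated with a compound dose range for 2 h at 37°C. Methanol precipitation with LPA 17:0 internal standard, isocratic C18 LC-MS/MS, LPA 18:2/LPA 17:0 peak-area ratio. % reduction = 100 − (ratio/control ratio × 100). Some compounds were tested only at 0.5, 5 and 50 µM (n = 3).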

[3] = biological target: T1, Autotaxin; assay: Inhibition of glycosylated human ATX using FS-3 as substrate preincubated for 30 mins followed by substrate addition measured after 30 mins by fluorescence assay
Outline: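 Fivefold compound dilutions from a 20 µM top. Started with 0.75 µM FS-3 solution; fluorescence (ex 485, em 520 nm) read after 30 min at room temperature. SD where replicated at least twice.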

[4] = biological target: Autotaxin (Rattus norvegicus) (UniProt Q64610); conditions: 0.5 uM
[5] = biological target: Autotaxin (Rattus norvegicus) (UniProt Q64610); conditions: 5 uM
[6] = biological target: Autotaxin (Rattus norvegicus) (UniProt Q64610); conditions: 50 uM
[7] = Half life in Sprague-Dawley rat at 1 mg/kg, iv; assay type: ADME, organism-based; conditions: in vivo
Outline: (§2)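 PK from single 1 mg/kg iv and 5 mg/kg po doses (n = 3); mice sampled compositely as a group of six. Plasma drug by LC-MS/MS against an eight-level calibration curve with QCs, LLOQ 4 ng/mL. Parameters by noncompartmental analysis of averaged plasma concentrations; CV% reported for rats.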

[8] = Half life in mouse at 1 mg/kg, iv; assay type: ADME, organism-based; conditions: in vivo; outline: as §2
[9] = Volume of distribution at steady state in mouse at 1 mg/kg, iv; assay type: ADME, organism-based; conditions: in vivo, read-out: Vdss; outline: as §2
[10] = Volume of distribution at steady state in Sprague-Dawley rat at 1 mg/kg, iv; assay type: ADME, organism-based; conditions: in vivo, read-out: Vdss; outline: as §2
[11] = Plasma concentration in Sprague-Dawley rat at 5 mg/kg, po measured after 0.5 hrs by LC-MS/MS method; assay type: ADME, organism-based
Outline: (§3)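 Fasted male Sprague Dawley rats dosed orally at 5 mg/kg in 10% hydroxypropyl-β-cyclodextrin (pH 3, citric acid); jugular catheter blood into Li-heparin at 0.5, 1, 3 h. Plasma level by LC-MS/MS against an eight-level calibration curve with QCs, LLOQ 4 ng/mL; mean of 3 animals.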

[12] = Plasma concentration in Sprague-Dawley rat at 5 mg/kg, po measured after 1 hr by LC-MS/MS method; assay type: ADME, organism-based; outline: as §3
[13] = Plasma concentration in Sprague-Dawley rat at 5 mg/kg, po measured after 3 hrs by LC-MS/MS method; assay type: ADME, organism-based; outline: as §3
[14] = system: Rattus norvegicus; assay: In vivo inhibition of ATX in Sprague-Dawley rat plasma assessed as reduction in plasma lysophosphatidic acid 18:2 levels at 5 mg/kg, po measured after 0.5 hrs by LC-MS/MS method; assay type: functional
Outline: (§4)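 Fasted male Sprague Dawley rats given 5 mg/kg orally in 10% hydroxypropyl-β-cyclodextrin, pH 3 with citric acid. Jugular catheter blood taken into Li-heparin at 0.5, 1 and 3 h. Methanol precipitation with LPA 17:0 internal standard, isocratic C18 LC-MS/MS, peak-area ratio of LPA 18:2 to LPA 17:0 with no calibration curve. % reduction against the vehicle group mean at the same time; 3 animals.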

[15] = system: Rattus norvegicus; assay: In vivo inhibition of ATX in Sprague-Dawley rat plasma assessed as reduction in plasma lysophosphatidic acid 18:2 levels at 5 mg/kg, po measured after 1 hr by LC-MS/MS method; assay type: functional; outline: as §4
[16] = system: Rattus norvegicus; assay: In vivo inhibition of ATX in Sprague-Dawley rat plasma assessed as reduction in plasma lysophosphatidic acid 18:2 levels at 5 mg/kg, po measured after 3 hrs by LC-MS/MS method; assay type: functional; outline: as §4
[17] = Protein binding in Sprague-Dawley rat plasma; assay type: ADME, cell-free; conditions: read-out: PPB
[18] = biological target: Autotaxin (Rattus norvegicus) (UniProt Q64610); assay: Inhibition of ATX in rat plasma assessed as reduction in plasma lysophosphatidic acid 18:2 levels at 0.5 to 50 uM after 2 hrs by LC-MS/MS method relative to control; outline: as §1
[19] = Clearance in Sprague-Dawley rat at 1 mg/kg, iv; assay type: ADME, organism-based; conditions: in vivo; outline: as §2
[20] = Oral bioavailability in Sprague-Dawley rat at 5 mg/kg; assay type: ADME, organism-based; conditions: in vivo; outline: as §2

Row | Compound | IC50 [1] [nM] | further results
1 | CCc1nc2ccc(C3CCN(S(C)(=O)=O)CC3)cn2c1N(C)c1nc(-c2cc(F)cc(F)c2)cs1 | 4250 | –
2 | CCc1nc2ccc(C3CCN(S(C)(=O)=O)CC3)cn2c1N(C)c1nc(-c2ccc(F)cc2F)cs1 | 2020 | –
3 | CCc1nc2ccc(C3CCN(S(C)(=O)=O)CC3)cn2c1N(C)c1nc2ccccc2s1 | > 10000 | –
4 | CCc1nc2ccc(C3CCN(S(C)(=O)=O)CC3)cn2c1N(C)c1nc2c(s1)Cc1ccc(F)cc1-2 | 804 | –
5 | CCc1nc2ccc(C3CCN(CC(=O)NC4CC4)CC3)cn2c1N(C)c1nc(-c2ccc(F)cc2)cs1 | 1610 | –
6 | CCc1nc2ccc(N3CCN(CC(=O)N4CCOCC4)CC3)cn2c1N(C)c1nc(-c2ccc(F)cc2)cs1 | 231 | –
7 | CCc1nc2ccc(C3CCN(S(C)(=O)=O)CC3)cn2c1N(C)c1nc(-c2ccc(C(C)(C)C)cc2)cs1 | 7610 | –
8 | CCc1nc2ccc(N3CCN(Cc4cnc[nH]4)CC3)cn2c1N(C)c1nc(-c2ccc(F)cc2)cs1 | 771 | IC50 [2]: 4100 nM
9 | CCOC(=O)N1CCC(NCc2ccc3nc(CC)c(N(C)c4nc(-c5ccc(Cl)cc5)cs4)n3c2)CC1 | 1210 | IC50 [3]: 9 nM; IC50 [2]: < 5000 nM; inhibition [4]: 7%; inhibition [5]: 67%; inhibition [6]: 100%
10 | CCc1nc2ccc(N3CCN(Cc4ncc[nH]4)CC3)cn2c1N(C)c1nc(-c2ccc(F)cc2)cs1 | > 4100 | –
11 | CCc1nc2ccc(N3CCN(Cc4ncco4)CC3)cn2c1N(C)c1nc(-c2ccc(F)cc2)cs1 | 1520 | –
12 | CCc1nc2ccc(C3CCN(CC(N)=O)CC3)cn2c1N(C)c1nc(-c2ccc(F)cc2)cs1 | 2370 | –
13 | CCc1nc2ccc(N3CCN(CCO)CC3)cn2c1N(C)c1nc(-c2ccc(F)cc2)cs1 | 2360 | IC50 [3]: 12 nM; IC50 [2]: 6080 nM
14 | CCc1nc2ccc(C3CCN(S(C)(=O)=O)CC3)cn2c1N(C)c1nc(-c2ccc(OC)cc2)cs1 | 1680 | –
15 | CCc1nc2ccc(C3CCN(S(C)(=O)=O)CC3)cn2c1N(C)c1nc(-c2ccc(F)cc2C#N)cs1 | 126 | –
16 | CCc1nc2ccc(C3CCN(S(C)(=O)=O)CC3)cn2c1N(C)c1nc(-c2ccc(F)cc2)c(C(=O)O)s1 | > 10000 | –
17 | CCc1nc2ccc(C3CCN(S(C)(=O)=O)CC3)cn2c1N(C)c1nc(-c2ccc(F)c(F)c2)cs1 | 1900 | –
18 | CCOC(=O)CN1CCC(c2ccc3nc(CC)c(N(C)c4nc(-c5ccc(F)cc5)cs4)n3c2)CC1 | 480 | –
19 | CCc1nc2ccc(C3CCN(S(C)(=O)=O)CC3)cn2c1N(C)c1nc(-c2ccc(F)cc2C)cs1 | 533 | –

Row | Compound | IC50 [1] [nM] | further results
20 | CCc1nc2ccc(C3CCN(S(C)(=O)=O)CC3)cn2c1N(C)c1nc(-c2ccc(F)cc2)c(C(N)=O)s1 | 1410 | –
21 | CCc1nc2ccc(C3CCN(S(C)(=O)=O)CC3)cn2c1N(C)c1nc(C2CCCCC2)cs1 | 1900 | –
22 | CCc1nc2ccc(N3CCN(Cc4ncon4)CC3)cn2c1N(C)c1nc(-c2ccc(F)cc2)cs1 | 1710 | –
23 | CCOC(=O)CN1CCN(c2ccc3nc(CC)c(N(C)c4nc(-c5ccc(F)cc5)cs4)n3c2)CC1 | 280 | –
24 | CCc1nc2ccc(C3CCN(CC(=O)N4CC(O)C4)CC3)cn2c1N(C)c1nc(-c2ccc(F)cc2)c(C#N)s1 | – | half-life [7]: 2.1 h; half-life [8]: 2 h; Vd [9]: 1.7 L/kg; Vd [10]: 8.3 L/kg; concentration at 0.5 h [11]: 67 nM; concentration at 1 h [12]: 34 nM; concentration at 3 h [13]: 58 nM; inhibition in vivo at 5 mg/kg [14]: 74%; inhibition in vivo at 5 mg/kg [15]: 82%; inhibition in vivo at 5 mg/kg [16]: 97%; fraction unbound [17]: < 0.01
25 | CCc1nc2ccc(-c3cccnc3)cn2c1N(C)c1nc(-c2ccc(F)cc2)cs1 | > 10000 | IC50 [3]: 2 nM; IC50 [2]: > 50000 nM; inhibition [18]: < 50%
26 | CCc1nc2ccc(N3CCOCC3)cn2c1N(C)c1nc(-c2ccc(F)cc2)cs1 | 6800 | IC50 [3]: 8 nM; IC50 [2]: > 50000 nM; inhibition [18]: < 50%
27 | CCc1nc2ccc(N3CCN(CC(=O)O)CC3)cn2c1N(C)c1nc(-c2ccc(F)cc2)cs1 | 9160 | –
28 | CCc1nc2ccc(C3CCN(S(C)(=O)=O)CC3)cn2c1N(C)c1nc(-c2ccc(F)cc2)c(C#N)s1 | 138 | –
29 | CCc1nc2ccc(C3CCN(S(C)(=O)=O)CC3)cn2c1N(C)c1nc2c(s1)Cc1cc(F)ccc1-2 | 1210 | –
30 | CCc1nc2ccc(C3CCN(CC(=O)N4CCCC4)CC3)cn2c1N(C)c1nc(-c2ccc(F)cc2)cs1 | 86 | IC50 [2]: 115 nM
31 | CCc1nc2ccc(C3CCN(CC(=O)N(C)C)CC3)cn2c1N(C)c1nc(-c2ccc(F)cc2)cs1 | 261 | IC50 [2]: 476 nM
32 | CCc1nc2ccc(C3CCN(S(C)(=O)=O)CC3)cn2c1N(C)c1nc(-c2ccc(F)cc2)c(C)s1 | 2270 | –
33 | CCc1nc2ccc(C3CCN(S(C)(=O)=O)CC3)cn2c1N(C)c1nc(-c2ccc(C(F)(F)F)cc2)cs1 | 1000 | –
34 | CCc1nc2ccc(C(=O)NCCO)cn2c1N(C)c1nc(-c2ccc(Cl)cc2)cs1 | > 10000 | IC50 [3]: 122 nM; IC50 [2]: > 50000 nM; clearance [19]: 2.5 mL/min/kg; bioavailability [20]: 39%; inhibition [18]: < 50%
35 | CCc1nc2ccc(C3CCN(S(=O)(=O)CCCN(C)C)CC3)cn2c1N(C)c1nc(-c2ccc(F)cc2)cs1 | 357 | –
36 | CCOC(=O)N1CCC(NC(=O)c2ccc3nc(CC)c(N(C)c4nc(-c5ccc(Cl)cc5)cs4)n3c2)CC1 | 6560 | IC50 [3]: 5 nM; IC50 [2]: 12600 nM
37 | CCc1nc2ccc(C3CCN(S(C)(=O)=O)CC3)cn2c1N(C)c1nc(-c2ccc(F)cc2)cs1 | 710 | IC50 [2]: 1030 nM
38 | CCc1nc2ccc(C3CCN(S(C)(=O)=O)CC3)cn2c1N(C)c1nc(-c2ccc(Cl)nc2)cs1 | 493 | –
